PTK2B oligo ant: Pyk2 (human) oligomerization antagonism; z-score (the deposit names both 25 µM and 10 µM); Q293 cells, Pyk2 FERM NanoBiT luminescence; hits give low values; actives 0.83% (n = 99,000);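 active means Z-score of -3 or lower, scaled per plate to the spread of control and sample wells; inactive means z-score above -3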;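 further: negative z-score means lost luminescence so less FERM oligomerization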
PostGolgi yeast: growth inhibition of a yeast mutant, post-Golgi transport screen. inhibition, % at 10 µM. post-Golgi transport phenotypic cell assay. actives 0.9% (n = 98,000). AID 739;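 further: yeast cells grown in 1536-well plates; yeast grown about 18 h at 30C before absorbance read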
Ecoli WT expand: E. coli BW25113 growth inhibition, expanded screen; OD600 absorbance; growth inhibition, % at 100 µM; actives 0.15% (n = 98,000);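 active means growth inhibition above about 50% at one test dose, limit read from the data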;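 further: growth measured after 20 h incubation at 37 °C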
PostGolgi ctrl: yeast control strain growth, post-Golgi counter-screen. efflux-deficient yeast background strain, growth absorbance A615, 16 h. inhibition, % at 10 µM. actives 5% (n = 98,000)
tolC growth inh: blocks growth of E. coli BW25113 tolC mutant | growth inhibition, % at 10 µM (by protocol) | actives 2.2% (n = 65,000) | AID 573 | OD615;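 active means growth inhibition at or above a cutoff equal to the mean over every tested compound plus 3 SD, cut at about 60% in these data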;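 further: growth measured after 20 h incubation at 37 °C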
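Doses: one dose of 10 µM final / Material: E. coli BW25113 ΔtolC::kan, tolC deletion mutant strain / Buffer or medium: LB with kanamycin 50 µg/mL / Evaluation: percent growth inhibition / Detection: optical density read at 615 nm / Incubation: 37 °C, 20 h exposure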
Cav3 T inh: human Cav3.2 channel inhibition, primary screen. AID 449739. B-score at 10 µM. Cav3.2-expressing cells, Fluo-4 calcium fluorescence FDSS; hits give low values. O95180. actives 4% (n = 100,000);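 active means single-dose well whose peak fluorescence ratio is a statistical outlier from its plate by either plate-standardised score or position-corrected B-score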
Target sequence (O95180 whole entry, looked up): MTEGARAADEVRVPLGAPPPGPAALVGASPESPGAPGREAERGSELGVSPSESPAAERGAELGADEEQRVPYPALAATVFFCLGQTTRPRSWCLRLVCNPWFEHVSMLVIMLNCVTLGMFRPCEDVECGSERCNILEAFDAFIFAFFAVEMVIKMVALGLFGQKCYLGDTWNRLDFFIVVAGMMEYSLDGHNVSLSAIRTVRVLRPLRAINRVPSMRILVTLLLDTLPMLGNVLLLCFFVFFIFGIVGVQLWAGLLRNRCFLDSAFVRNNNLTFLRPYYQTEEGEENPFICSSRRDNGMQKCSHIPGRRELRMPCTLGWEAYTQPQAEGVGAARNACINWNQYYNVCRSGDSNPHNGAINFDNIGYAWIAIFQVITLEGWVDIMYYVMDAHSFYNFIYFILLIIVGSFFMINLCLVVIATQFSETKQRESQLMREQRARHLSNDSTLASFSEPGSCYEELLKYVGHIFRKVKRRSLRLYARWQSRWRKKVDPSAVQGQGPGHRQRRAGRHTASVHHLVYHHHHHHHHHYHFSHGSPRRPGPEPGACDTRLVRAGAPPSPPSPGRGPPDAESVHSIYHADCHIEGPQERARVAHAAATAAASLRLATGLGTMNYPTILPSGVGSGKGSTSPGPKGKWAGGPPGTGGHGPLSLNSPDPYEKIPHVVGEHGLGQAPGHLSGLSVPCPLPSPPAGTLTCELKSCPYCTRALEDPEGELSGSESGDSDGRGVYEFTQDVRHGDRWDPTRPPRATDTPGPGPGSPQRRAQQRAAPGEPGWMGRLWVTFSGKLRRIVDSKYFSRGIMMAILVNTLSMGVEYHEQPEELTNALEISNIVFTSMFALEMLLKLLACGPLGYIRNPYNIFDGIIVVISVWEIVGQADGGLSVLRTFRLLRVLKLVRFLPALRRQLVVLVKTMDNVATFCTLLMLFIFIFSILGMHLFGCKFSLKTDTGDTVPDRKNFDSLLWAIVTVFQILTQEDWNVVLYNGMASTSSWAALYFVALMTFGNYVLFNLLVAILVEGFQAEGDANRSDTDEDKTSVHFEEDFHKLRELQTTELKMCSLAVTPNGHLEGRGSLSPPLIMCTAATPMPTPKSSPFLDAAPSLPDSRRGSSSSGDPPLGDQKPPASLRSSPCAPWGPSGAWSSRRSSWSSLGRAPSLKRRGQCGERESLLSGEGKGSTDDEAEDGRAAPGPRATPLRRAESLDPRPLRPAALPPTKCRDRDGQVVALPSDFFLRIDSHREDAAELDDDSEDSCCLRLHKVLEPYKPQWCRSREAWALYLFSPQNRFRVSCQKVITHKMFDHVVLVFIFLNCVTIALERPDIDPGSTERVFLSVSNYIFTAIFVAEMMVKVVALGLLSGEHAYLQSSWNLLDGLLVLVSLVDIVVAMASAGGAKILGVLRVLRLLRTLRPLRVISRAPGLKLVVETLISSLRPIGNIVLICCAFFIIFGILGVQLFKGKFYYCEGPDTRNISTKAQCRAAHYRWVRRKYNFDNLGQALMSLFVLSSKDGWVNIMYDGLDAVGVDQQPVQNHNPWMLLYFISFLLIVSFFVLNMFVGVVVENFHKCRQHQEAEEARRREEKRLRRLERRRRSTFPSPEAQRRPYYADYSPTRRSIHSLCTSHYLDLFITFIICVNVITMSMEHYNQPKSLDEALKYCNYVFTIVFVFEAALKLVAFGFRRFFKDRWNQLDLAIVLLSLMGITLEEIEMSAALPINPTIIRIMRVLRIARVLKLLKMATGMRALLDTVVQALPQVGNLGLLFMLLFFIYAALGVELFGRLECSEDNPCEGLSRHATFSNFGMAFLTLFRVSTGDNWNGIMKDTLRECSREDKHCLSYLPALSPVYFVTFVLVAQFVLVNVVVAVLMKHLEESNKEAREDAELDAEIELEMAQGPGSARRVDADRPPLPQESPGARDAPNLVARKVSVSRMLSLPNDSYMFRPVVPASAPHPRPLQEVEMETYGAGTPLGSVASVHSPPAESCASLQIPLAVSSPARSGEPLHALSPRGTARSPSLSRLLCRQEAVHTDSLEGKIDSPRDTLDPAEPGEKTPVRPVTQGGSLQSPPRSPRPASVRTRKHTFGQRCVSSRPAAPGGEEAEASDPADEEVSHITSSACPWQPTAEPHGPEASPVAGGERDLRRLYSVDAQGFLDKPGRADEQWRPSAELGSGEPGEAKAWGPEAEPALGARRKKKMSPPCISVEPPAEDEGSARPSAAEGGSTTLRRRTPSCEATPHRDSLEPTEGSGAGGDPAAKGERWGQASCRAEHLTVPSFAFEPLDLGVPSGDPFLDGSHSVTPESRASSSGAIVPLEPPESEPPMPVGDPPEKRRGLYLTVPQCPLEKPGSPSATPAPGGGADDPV
* = called active by the depositor; · = no result shown. Sampled rows, rich in hits. Any-hit rate of the full collection: about 8.7%. Unless noted, no stated cut-off is given here; in the data, active means inhibition above about 30%; inactive means the rest.

SMILES	PTK2B oligo ant	PostGolgi yeast	Ecoli WT expand	PostGolgi ctrl	tolC growth inh	Cav3 T inh
FC(F)(F)c1ccc(N2CCOCC2)c(Nc2nc3ccccc3n3cnnc23)c1	-0.43	6.8	5.0	51.8*	-3.7	-0.293
COc1ccc(NC(=O)/C(Cl)=C(/Cl)S(=O)(=O)Cc2ccccc2)cn1	-0.38	16.6	12.0	78.4*	·	1.52
O=C(O)C12CC3CC(C1)CC(n1cnc(Cl)n1)(C3)C2	0.98	3.8	0.0	1.9	-15.8	-0.0123
N#Cc1nc(-c2ccco2)oc1N1CCN(c2ccccc2)CC1	-0.03	8.4	0.0	5.9	32.3	-1.81
O=C(CSc1nnc(Cn2nnc3ccccc32)o1)N(Cc1ccc(Cl)cc1)c1ccccc1	-0.41	2.8	-8.0	26.8	·	-5.95*
COc1ccnc(Nc2ccc(C)c(C)c2)c1C#N	0.68	-1.1	-1.0	1.3	·	0.354
Cc1ccnc2c(N3C(=O)C4C5c6ccccc6C(c6ccccc65)C4C3=O)cccc12 (configuration not stated)	-0.27	68.8*	-5.0	74.4*	·	-3.7
COc1ccc(-c2nc3c(c(=O)[nH]c(=O)n3Cc3ccccc3)n2Cc2ccccc2)cc1	-3.1*	-0.8	-8.0	35.1*	·	-6.39*
CC(C)(C)c1ccc(C2(C)NC(=O)N(CC(=O)Nc3ccc4c(c3)OCO4)C2=O)cc1 (configuration not stated)	0.39	0.7	-4.0	9.9	·	-5.55*
O=C(CSc1nnc(COc2ccc(Cl)cc2)o1)N1CCN(c2ccccc2)CC1	·	1.9	-14.0	2.9	12.4	0.692
O=C(CN1C(=O)c2ccccc2C1=O)Nc1cccc2cccnc12	·	-5.0	4.0	29.4	0.6	-10.8*
Cc1cc([N+](=O)[O-])ccc1NC(=S)NC(=O)C(c1ccccc1)c1ccccc1	-0.99	7.4	-16.0	45.8*	·	-1.29
Cc1ccccc1-c1nc(CS(=O)(=O)CC(=O)NCc2ccccc2)c(C)o1	·	-0.9	-3.0	12.4	7.7	-4.22*
c1ccc(NCc2nc(-c3ccccc3)no2)cc1	-0.72	-13.0	11.0	31.9*	15.6	-0.0836
COc1ccc(NC(=O)c2cc3n(n2)C(C(F)(F)F)CC(c2ccc4c(c2)OCO4)N3)cc1OC (configuration not stated)	-0.28	-17.7	-14.0	15.0	43.0	·
CCOC(=O)c1c(C)oc2c1c(C(c1cccnc1)N1CCCCC1)c(O)c1ccccc12 (configuration not stated)	-1.13	18.4	-8.0	52.7*	·	1.51
Cc1oc(-c2ccccc2F)nc1CS(=O)(=O)CC(=O)N1CCCCCC1	·	-6.4	3.0	-3.1	10.3	0.637
Cc1cc(C)cc(OCC(=O)N2N=C(C(F)(F)F)CC2(O)C(C)(C)C)c1 (configuration not stated)	0.53	·	·	·	·	-4.29*
COc1cc(C(C)=O)ccc1OCC(=O)c1cc(C)n(C2CC2)c1C	-0.4	-6.4	1.0	22.8	6.5	0.00675
COC(=O)c1cccc(C23CC4(C2)[C@H](CN(Cc2cccnc2)[C@@H]4c2ccccc2)C3c2ccccc2)c1 (some centres not stated)	·	·	·	·	·	0.378
O=C(NCC1COc2ccccc2O1)c1ccc(Cl)cc1 (configuration not stated)	1.06	58.0*	4.0	25.2	22.7	-3.08
CCCCNC(=O)c1cc2n(n1)C(C(F)(F)F)CC(c1ccccc1)N2 (configuration not stated)	0.98	1.1	-4.0	34.9*	7.6	-0.0101
Cc1cc(C(=O)CSc2nnc(-c3ccccc3)n2-c2ccccc2)c(C)n1-c1ncn[nH]1	-3.16*	5.1	-2.0	-6.1	18.1	-0.0141
CCOC(=O)c1sc(Nc2ccccc2)nc1C	-2.03	5.0	-1.0	10.9	·	-0.975
CCOC(=O)C1CCN(c2c([N+](=O)[O-])c(C(Cl)Cl)nn2-c2ccccc2)CC1	0.19	-5.5	-15.0	14.5	·	-0.7
SMILES	PTK2B oligo ant	PostGolgi yeast	Ecoli WT expand	PostGolgi ctrl	tolC growth inh	Cav3 T inh
COc1cccc(-c2nc(CS(=O)(=O)CC(=O)NCc3ccccc3OC)c(C)o2)c1	·	-0.2	0.0	2.0	-7.7	-3.44
CCOC(=O)c1cc2c(=O)n3cccc(C)c3nc2n(CC2CCCO2)c1=NC(C)=O (configuration not stated)	-0.16	·	·	·	13.5	5.12*
CCCC(=O)Nc1cccc(C(=O)Nc2nccs2)c1	-0.51	-6.4	7.0	19.5	-9.0	0.359
N#Cc1c(N)nc(SCc2ccccc2)c(C#N)c1-c1ccco1	-0.96	7.5	-5.0	37.4*	2.4	-0.749
O=C(CSc1nnnn1-c1ccccc1)Nc1ccc(N2CCOCC2)c(Cl)c1	-1.69	7.3	-8.0	1.0	-4.2	0.055
COC1=C(OC)C(=O)C(CCCCCCCCCCO)=C(C)C1=O	·	·	·	·	·	-3.12
Cc1cc(C(=O)N2CCN(S(C)(=O)=O)CC2)cs1	0.75	5.4	0.0	-1.5	18.0	0.617
CCOC(=O)C1=C(C)NC(C)=C(C(=O)OCC)C1C(=O)O	0.32	3.6	7.0	28.7	-13.8	-0.593
C/C(=N\NC(=O)c1ccccc1O)c1c(O)cc(C)oc1=O	0.61	-1.3	1.0	-4.1	·	-0.0477
COC(=O)C1=C(C)NC(C)=C(C(=O)OC)C1c1cn(-c2ccccc2)nc1-c1ccco1	-0.71	24.7	-5.0	68.7*	52.5	-2.2
CN(CC(=O)NCc1ccccc1)S(=O)(=O)c1cnc[nH]1	0.26	-3.3	-3.0	12.3	·	·
CCC(C)(C)NC(=O)C(c1ccncc1)N(Cc1ccc(C)cc1)C(=O)c1csnn1 (configuration not stated)	0.39	·	·	·	·	0.671
Cc1nn(-c2ccccc2)c(C)c1C(=O)OCC(=O)N1CCN(S(=O)(=O)c2ccccc2)CC1	0.31	29.8	-9.0	96.5*	1.0	0.871
CCN(C(=O)CSc1nnc(Cn2nnc3ccccc32)o1)c1nc(-c2ccccc2)cs1	-0.42	0.2	-15.0	35.1*	5.6	-1.29
Cc1nnc(SCCn2c(N3CCC(Cc4ccccc4)CC3)nc3c2c(=O)[nH]c(=O)n3C)s1	·	·	·	·	5.1	·
O=C(NC1CCCC1)C(c1ccccc1)N(Cc1ccco1)C(=O)Cc1cccs1 (configuration not stated)	-0.37	·	·	·	·	-6.19*
COc1ccc(NC(=O)c2cnc3ccccn3c2=O)c(OC)c1	·	·	·	·	-0.6	·
COc1ccc(/C=C2\CCc3ccccc3C2=O)cc1Cn1cccn1	-2.53	21.5	-19.0	19.1	·	-3.71*
Cc1nc(N2CCN(Cc3ccccc3)CC2)[nH]c(=O)c1C	0.23	·	·	·	-16.4	2.64
O=C(Nc1cccc2cccnc12)c1cccc2ccccc12	-0.05	-3.8	-9.0	36.5*	·	-0.434
O=C1N=C(N2CCN(c3cccc4ccccc34)CC2)S/C1=C/c1cccs1	0.41	-5.0	-8.0	37.1*	·	-1.9
CC(C)(C(=O)c1ccccc1)/[N+]([O-])=C/c1ccc(Br)cc1	-0.02	·	·	·	·	-0.676

Screening results deposited in PubChem BioAssay by several laboratories.
